These results are taken from article PMC7856085 (Archives of biochemistry and biophysics, 2020).

Assay [1] addresses GSALDH activity of SmPutA (Sinorhizobium meliloti, UniProt F7X6I3). Kind of assay: GSALDH activity measurements. Type of assay: biochemical. The note with it: for Ki / α: P5C variable substrate.
For a further assay, the system named is SmPutA. Kind of assay: Fluorescence-based thermal shift assay. The class given is binding, Sinorhizobium meliloti. Conditions: compound at 62.5 mM; ligand-free SmPutA T1/2 40.2 °C.
The test system of assay [2] is GSALDH active site of SmPutA. Nature of the assay: Co-crystallization / electron density in the GSALDH active site. Also noted: species or system Sinorhizobium meliloti. Conditions: co-crystallization at 50 mM. In a few lines:
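Recombinant SmPutA (expressed in E. coli) at 6 mg/mL in 50 mM Tris pH 8.0, 50 mM NaCl, 5% glycerol, 0.5 mM TCEP. Sitting-drop co-crystallization at 13 °C against 19% PEG-3350, 0.2 M ammonium sulfate, 0.1 M MgCl2, 0.1 M HEPES pH 8.0, 0.1 M sodium formate. Ligand at 50 mM, with or without 10 mM NAD+. Cryoprotected with added 15% PEG-200. Ligand density checked with polder omit maps.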

In the next assay the target is mammalian GSALDH. The note with it: competitive with P5C; cited from earlier work.
Where [3] appears, read: Competitive model, NAD+ fixed at 0.2 mM.
Setting [4] is: Uncompetitive model, NAD+ fixed at 0.2 mM.
Setting [5] is: Mixed model, NAD+ fixed at 0.2 mM.

On to `O=C(O)[C@@H]1C[C@H](O)CN1` [CHLP, cis-4-hydroxy-L-proline], for which the “Inhibition of the GSALDH activity of SmPutA” value in assay [1] (fit to competitive model, L-P5C variable substrate, NAD+ fixed) is listed as “does not inhibit”. In the assay with SmPutA, the “ΔT1/2 (increase of midpoint of stability curve)” value was determined as 2.1 °C. For the same compound, in assay [2], the “Binding to GSALDH site (electron density)” value is recorded as “does not bind GSALDH”.

Turning to `O=C(O)[C@H]1CCCN1` [D-Pro, D-proline], the Ki turned out to be 1.5 ± 0.5 mM in assay [1] (setting [3]) and 4.5 ± 0.2 mM in assay [1] (setting [4]).

With `O=C(O)C1CCC=N1` [L-P5C, Δ^1-pyrroline-5-carboxylate], the Km in assay [1] (substrate of GSALDH activity of SmPutA, NAD+ fixed at 0.2 mM) is 300 ± 100 µM.

Turning to `O=C(O)[C@@H]1C[C@@H](O)CN1` [THLP, trans-4-hydroxy-L-proline], in assay [1] (setting [3]), the Ki came out at 7 mM. In assay [1] (setting [5]), the Ki was found to be 27 mM and the α was 0.6 ± 0.1. Further, the “ΔT1/2 (increase of midpoint of stability curve)” value in the assay on SmPutA is 2.9 °C.

With `O=C(O)[C@H]1C[C@@H](O)CN1` [CHDP, cis-4-hydroxy-D-proline], the Ki in assay [1] (setting [3]) was determined as 8 mM; in assay [1] (setting [5]), 25 mM. The compound also registered a α in assay [1] (setting [5]) of 0.9 ± 0.5. Moreover, the “ΔT1/2 (increase of midpoint of stability curve)” value with SmPutA turned out to be 4.0 °C.

Take `O=C(O)[C@@H]1CCCN1` [L-Pro, L-proline]: the Ki in assay [1] (setting [3]) was 11 mM; in assay [1] (setting [4]), 19 mM; on mammalian GSALDH it was 3 mM.

Consider `O=C(O)[C@H]1C[C@H](O)CN1` [THDP, trans-4-hydroxy-D-proline], for which the Ki in assay [1] (setting [3]) worked out at 4.5 ± 0.5 mM. For the same compound, in assay [1] (setting [5]), the inhibition constant Ki turned out to be 10 mM and the α is 1.6 ± 0.4. The “ΔT1/2 (increase of midpoint of stability curve)” value in the assay with SmPutA was 5.6 °C.
